This is an account of results in ChEMBL document CHEMBL1125232, “Synthesis and biological activity of bay-region metabolites of a cyclopenta-fused polycyclic aromatic hydrocarbon: benz[j]aceanthrylene” (1991).

Type in all cases: functional, Salmonella enterica subsp. enterica serovar Typhimurium
Experiment [1] concerns Salmonella typhimurium. Briefly: Mutagenicity determined by Ames assay in Salmonella Typhimurium strain TA98, without metabolic activation by Aroclor 1254 induced rat liver S9 at a dose of 0.5 ug/plate. Further details: unit: revertants/plate. The gist of the method:
(§1)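 Ames plate incorporation assay in TA98, modified per Claxton, with no S9 or cofactors added. Test compounds were given from DMSO solution. Each dose level was plated in duplicate on two or three separate occasions. Read-out is mean His+ revertants/plate.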
Background: In the Ames test, an excess of revertant colonies over the control signals mutagenicity.

Experiment [2] deals with Salmonella typhimurium. Briefly: (§2) Mutagenicity determined by Ames assay in Salmonella Typhimurium strain TA98, with metabolic activation by Aroclor 1254 induced rat liver S9 at a dose of 1.0 ug/plate. The gist of the method: (§3)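 Ames plate incorporation test following Claxton's modification, with compounds dissolved in DMSO. Each plate received 0.8 mg S9 protein from livers of Aroclor 1254-treated male rats plus NADPH-generating cofactors. Each dose was plated in duplicate on two or three separate occasions, and the value is the mean His⁺ revertants/plate. The positive control was 2-anthramine at 0.5 μg/plate, with DMSO as the solvent control.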

For experiment [3], the system named is Salmonella typhimurium. Briefly: (§4) Mutagenicity determined by Ames assay in Salmonella Typhimurium strain TA98, with metabolic activation by Aroclor 1254 induced rat liver S9 at a dose of 20 ug/plate. The gist of the method: as §3
The test system of experiment [4] is Salmonella typhimurium. The experiment can be described thus: (§5) Mutagenicity determined by Ames assay in Salmonella Typhimurium strain TA98, with metabolic activation by Aroclor 1254 induced rat liver S9 at a dose of 5 ug/plate. The method, boiled down: as §3
Experiment [5] deals with Salmonella typhimurium. Briefly: (§6) Mutagenicity determined by Ames assay in Salmonella Typhimurium strain TA98, without metabolic activation by Aroclor 1254 induced rat liver S9 at a dose of 1.0 ug/plate. The gist of the method:
(§7)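 Ames plate incorporation test following Claxton's modification, run without S9, with compounds dissolved in DMSO. Each dose was plated in duplicate on two or three separate occasions, and the value is the mean His⁺ revertants/plate. The positive control was 2-nitrofluorene at 3 μg/plate, with DMSO as the solvent control.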

Experiment [6] relates to Salmonella typhimurium. Briefly: (§8) Mutagenicity determined by Ames assay in Salmonella Typhimurium strain TA98, without metabolic activation by Aroclor 1254 induced rat liver S9 at a dose of 10 ug/plate. The method, boiled down:
as §7

The subject of experiment [7] is Salmonella typhimurium. The experiment can be described thus: (§9) Specific mutagenicity in the absence of protein S9, was expressed as His+ revertants/nmol, calculated by least-square linear regression. The gist of the method: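 Calculated as His⁺ revertants/nmol by least-squares linear regression over the linear portion of the no-S9 plate-incorporation dose–response (DMSO solutions, duplicate plates, two or three occasions). The fit ran to 10 μg/plate for most compounds, but for two compounds it ran to 5 or 20 μg/plate.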

Experiment [8] deals with Salmonella typhimurium. Briefly: (§10) Specific mutagenicity in the presence of protein S9, was expressed as His+ revertants/nmol, calculated by least-square linear regression. The method, boiled down: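 Calculated as His⁺ revertants/nmol by least-squares linear regression over the linear portion of the dose–response to 10 μg/plate. Plates received 0.8 mg Aroclor 1254-induced male rat liver S9 protein with NADPH-generating cofactors. Compounds were dissolved in DMSO and plated in duplicate on two or three occasions.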

Experiment [9] deals with Salmonella typhimurium. The experiment can be described thus: (§11) Mutagenicity determined by Ames assay in Salmonella Typhimurium strain TA98, with metabolic activation by Aroclor 1254 induced rat liver S9 at a dose of 0.5 ug/plate. The method, boiled down:
as §3

Experiment [10] deals with Salmonella typhimurium. Briefly: (§12) Mutagenicity determined by Ames assay in Salmonella Typhimurium strain TA98, without metabolic activation by Aroclor 1254 induced rat liver S9 at a dose of 20 ug/plate. The method, boiled down:
as §7

Experiment [11] concerns Salmonella typhimurium. Briefly: (§13) Mutagenicity determined by Ames assay in Salmonella Typhimurium strain TA98, without metabolic activation by Aroclor 1254 induced rat liver S9 at a dose of 5 ug/plate. The method, boiled down:
as §7

For experiment [12], the system named is Salmonella typhimurium. Briefly: (§14) Mutagenicity determined by Ames assay in Salmonella Typhimurium strain TA98, with metabolic activation by Aroclor 1254 induced rat liver S9 at a dose of 10 ug/plate. The method, boiled down:
as §3

Experiment [13] has as its system Salmonella typhimurium. The experiment is described as §11. The method, boiled down:
(§15)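 Ames plate incorporation assay, modified per Claxton, in TA98. Compounds dissolved in DMSO. Each plate received 0.8 mg S9 protein from livers of Aroclor 1254-treated male rats, plus NADPH-generating cofactors. Each dose was run in duplicate on two or three separate occasions. Values are mean His+ revertants/plate.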
This is another data set of the same source.

The test system of experiment [14] is Salmonella typhimurium. The description is as §2. The method, boiled down: as §15
The source holds these as a separate data set.

Experiment [15] relates to Salmonella typhimurium. The experiment is described as §14. The method, boiled down: as §15
This is another data set of the same source.

For experiment [16], the system named is Salmonella typhimurium. Described as §4. The gist of the method: as §15
The source holds these as a separate data set.

Experiment [17] deals with Salmonella typhimurium. The description is as §5. The method, boiled down: as §15
This is another data set of the same source.

The test system of experiment [18] is Salmonella typhimurium. The description is as §6. The method, boiled down:
as §1
The source holds these as a separate data set.

Experiment [19] has as its system Salmonella typhimurium. The description is as §8. The gist of the method:
as §1
The source holds these as a separate data set.

In experiment [20] the test system is Salmonella typhimurium. Described as §12. The gist of the method: as §1
This is another data set of the same source.

Experiment [21] concerns Salmonella typhimurium. The description is as §13. The method, boiled down: as §1
This is another data set of the same source.

The subject of experiment [22] is Salmonella typhimurium. The experiment is described as §9. The method, boiled down: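 Ames plate incorporation assay in TA98 without S9; compounds in DMSO; doses in duplicate on two or three occasions. His+ revertants/nmol from least-squares linear regression of the linear part of the dose-response curve, up to 10 µg/plate for most compounds and to 5 or 20 µg/plate for others.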
This is another data set of the same source.

In experiment [23] the test system is Salmonella typhimurium. The experiment is described as §10. The gist of the method: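 Ames plate incorporation assay in TA98 with 0.8 mg Aroclor 1254-induced male rat liver S9 protein per plate plus NADPH-generating cofactors; compounds in DMSO; doses in duplicate on two or three occasions. His+ revertants/nmol from least-squares linear regression of the dose-response curve's linear part, up to 10 µg/plate.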
The source holds these as a separate data set.

For `O[C@H]1C=Cc2c(ccc3c4c5c(cccc5cc23)C=C4)[C@@H]1O`, the Mutagenicity in experiment [1] is 36; in experiment [2], 100; in experiment [3], 543; in [4] it was 335; in experiment [5], 40; in experiment [6], 45. Moreover, the Mutagenicity in experiment [9] turned out to be 67; in experiment [10], 75; in experiment [11], 43; in experiment [12], 469. The Activity in experiment [7] is recorded as 0.7; in experiment [8], 9.4.
For `C1=CC2OC2c2ccc3c4c5c(cccc5cc3c21)C=C4` (stereo not drawn), the Mutagenicity in experiment [13] was determined as 58; in experiment [14], 71; in experiment [15] it was 272; in experiment [16] it was 350; in [17], 176; in [1], 28. Besides, the Mutagenicity was 26 in experiment [18], 39 in experiment [19], 46 in [20] and 34 in experiment [21]. The Activity in experiment [22] is 0.2; in experiment [23], 5.6.
With `O[C@H]1c2ccc3c4c5c(cccc5cc3c2[C@@H]2OC2[C@@H]1O)C=C4` (stereo partly drawn), the Mutagenicity stood at 37 in [1]; 86 in [2]; 148 in experiment [3]; 283 in experiment [4]; 53 in [5]; 172 in experiment [6]. The Mutagenicity was 51 in [9], 93 in experiment [10], 186 in experiment [11] and 287 in experiment [12]. The Activity in experiment [7] is on record as 10; in experiment [8] it was 12.9.
With `C1=Cc2c3ccc4ccccc4c3cc3cccc1c23` [BENZO[J]ACEANTHRYLENE], the Mutagenicity in experiment [13] is 76; in [14], 103; in [15] it was 694; in experiment [16] it was 915; in experiment [17], 429; in [1], 35. The Mutagenicity was found to be 39 in experiment [18], 32 in experiment [19], 38 in [20] and 38 in experiment [21]. For the same compound, the Activity in [22] is 0.1; in experiment [23] it was 12.9.
